From ChEMBL document CHEMBL1131621, “Synthesis and activity of dipeptides, linked to targeting ligands, as specific NK cell enhancers” (1998)
The source made the active and inactive calls. The calls are words filed in the database; no cut-off is given here.

Key:
[1] = In vitro Natural Killer cell activity (Activation of murine splenocyte NK cells by its ability to lyze YAC-1 target cells in chromium release assay) relative to interleukin 2 at 10E-4 to 10E-12 M conc; Range 41-60%; format: functional, Mus musculus
In short: (§1)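 Spleens from female C57BL/6 (H-2b) mice, 6–8 weeks old, homogenized in RPMI 1640 with 10% FCS and 2 mM L-glutamine. Mononuclear cells isolated on a Lympholyte M gradient (800g, 20 min), washed in PBS, viability checked by trypan blue. 5×10^5 splenocytes with compound incubated 4 h with 5×10^3 51Cr-labelled YAC-1 cells; % specific lysis from released chromium. Compounds tested at 10^-4–10^-12 M. Peak activity scored relative to IL 2 (100%) in 20% bands. Actives run 2–5 times, inactives once.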

Mus musculus [2] = test: Antimetastatic effect in lungs of C57BL/6 mice injected iv on day 0 with 250000 B16 melanoma cells and a dose of 50 mg/kg of compound in exp 2; format: functional, Lung
In short: (§2)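 Female C57BL/6 mice, 6–8 weeks old, given 2.5×10^5 B16F10 melanoma cells iv on day 0. Sacrifice on day 24; lungs fixed and surface tumour colonies counted. Mean ± SEM; n = 8 in exp 1, n = 4 in exp 2.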

[3] = In vitro Natural Killer cell activity (Activation of murine splenocyte NK cells by its ability to lyze YAC-1 target cells in chromium release assay) relative to interleukin 2 at 10E-4 to […] conc; Range 101-120%; format: functional, Mus musculus; in short: as §1
Homo sapiens [4] = organism: Homo sapiens; test: Iin vitro NK cell cytolytic activity (K 562 target) using human PBML; Range 81-100%; format: functional
In short: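 PBML isolated from heparinized human blood by Ficoll-Hypaque density gradient centrifugation. For the NK assay (K562 targets), activity is scored relative to an IL 2 control.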

Homo sapiens [5] = organism: Homo sapiens; test: The compound was tested in vitro for phagocytotic activity against human PBML; No effect; format: functional
Mus musculus [6] = test: Antimetastatic effect in lungs of C57BL/6 mice injected iv on day 0 with 250000 B16 melanoma cells and a dose of 25 mg/kg of compound in exp 1; format: functional, Lung; in short: as §2
Homo sapiens [7] = organism: Homo sapiens; test: The compound was tested in vitro for respiratory burst against human PBML; No effect; format: functional
Mus musculus [8] = organism: Mus musculus; test: The compound was tested in vitro for T cell proliferation (PHA, ConA) against murine splenocytes; No effect; format: functional
Mus musculus [9] = test: Antimetastatic effect in lungs of C57BL/6 mice injected iv on day 0 with 250000 B16 melanoma cells and a dose of 0 mg/kg of compound in exp 2; format: functional, Lung; in short: as §2
Mus musculus [10] = organism: Mus musculus; test: The compound was tested in vitro for mixed lymphocyte reaction against murine splenocytes; No effect; format: functional
Mus musculus [11] = test: Antimetastatic effect in lungs of C57BL/6 mice injected iv on day 0 with 250000 B16 melanoma cells and a dose of 25 mg/kg of compound in exp 2; format: functional, Lung; in short: as §2
Mus musculus [12] = organism: Mus musculus; test: The compound was tested in vitro for B cell proliferation (PWM, LPS) against murine splenocytes; No effect; format: functional
Mus musculus [13] = organism: Mus musculus; test: The compound was tested in vitro for phagocytotic activity against murine whole blood; No effect; format: functional
Mus musculus [14] = test: Antimetastatic effect in lungs of C57BL/6 mice injected iv on day 0 with 250000 B16 melanoma cells and a dose of 0 mg/kg of compound in exp 1; format: functional, Lung; in short: as §2
Mus musculus [15] = organism: Mus musculus; test: The compound was tested in vitro for respiratory burst against murine whole blood; No effect; format: functional
Mus musculus [16] = organism: Mus musculus; test: In vitro for cytotoxic T lymphocyte activity against murine splenocytes; Range 21-40% of IL 2; format: functional
Mus musculus [17] = organism: Mus musculus; test: Peak or the range of peak activity relative to positive IL 2 control; Range 10e-12-10e-7; format: functional; in short: as §1
[18] = In vitro Natural Killer cell activity (Activation of murine splenocyte NK cells by its ability to lyze YAC-1 target cells in chromium release assay) relative to interleukin 2; Range 0-20%; format: functional, Mus musculus; in short: as §1
[19] = In vitro Natural Killer cell activity (Activation of murine splenocyte NK cells by its ability to lyze YAC-1 target cells in chromium release assay) relative to interleukin 2 at 10E-4 to 10E-12 M conc.; format: functional, Mus musculus; in short: as §1
[20] = In vitro Natural Killer cell activity (Activation of murine splenocyte NK cells by its ability to lyze YAC-1 target cells in chromium release assay) relative to interleukin 2 at 10E-6 to 10E-12 M conc; Range 21-40%; format: functional, Mus musculus; in short: as §1
[21] = In vitro Natural Killer cell activity (Activation of murine splenocyte NK cells by its ability to lyze YAC-1 target cells in chromium release assay) relative to interleukin 2 at 10E-8 to 10E-12 M conc; Range 41-60%; format: functional, Mus musculus; in short: as §1
[22] = In vitro Natural Killer cell activity (Activation of murine splenocyte NK cells by its ability to lyze YAC-1 target cells in chromium release assay) relative to interleukin 2 at 10E-4 to 10E-12 M conc; Range 61-80%; format: functional, Mus musculus; in short: as §1
Mus musculus [23] = organism: Mus musculus; test: Peak or the range of peak activity relative to positive IL 2 control; Range 10e-12-10e-5; format: functional; in short: as §1
[24] = In vitro Natural Killer cell activity (Activation of murine splenocyte NK cells by its ability to lyze YAC-1 target cells in chromium release assay) relative to interleukin 2 at 10E-4 to 10E-12 M conc; Range 21-40%; format: functional, Mus musculus; in short: as §1
Mus musculus [25] = organism: Mus musculus; test: Peak or the range of peak activity relative to positive IL 2 control; Range 10e-12-10e-4; format: functional; in short: as §1
[26] = In vitro Natural Killer cell activity (Activation of murine splenocyte NK cells by its ability to lyze YAC-1 target cells in chromium release assay) relative to interleukin 2 at 10E-4 to 10E-12 M conc; Range 81-100%; format: functional, Mus musculus; in short: as §1

CC1OC(OCCCCCCNC(=O)[C@H](CCC(=O)O)NC(=O)[C@H](C)N)C(O)C(O)C1O (some centres not stated)
Stimulation [1]: 41%

CC1OC(OCCCCCCNC(=O)[C@H](CCC(N)=O)NC(=O)[C@@H](C)N)C(O)C(O)C1O (some centres not stated)
No. of lung colonies (Mus musculus [2]): 60
Stimulation [3]: 101%
Activity (Homo sapiens [4]): 81%
Activity (Homo sapiens [5]): inactive
No. of lung colonies (Mus musculus [6]): 109
Activity (Homo sapiens [7]): inactive
Activity (Mus musculus [8]): inactive
No. of lung colonies (Mus musculus [9]): 101
Activity (Mus musculus [10]): inactive
No. of lung colonies (Mus musculus [11]): 86
Activity (Mus musculus [12]): inactive
Activity (Mus musculus [13]): inactive
No. of lung colonies (Mus musculus [14]): 142
Activity (Mus musculus [15]): inactive
Activity (Mus musculus [16]): 21%
Concentration (Mus musculus [17]): 10 pM

CC(=O)OCCCCCCNC(=O)[C@@H](CCC(N)=O)NC(=O)[C@H](C)N
Stimulation [18]: 0%

C[C@@H](N)C(=O)N[C@H]1CCC(=O)NC1=O
Stimulation [19]: 0%

C=CCn1c(=O)n([C@@H]2O[C@H](CO)[C@@H](O)[C@H]2O)c2nc(N)[nH]c(=O)c21 [LOXORIBINE]
Stimulation [19]: 0%

CC1OC(OCCc2ccc(NC(=O)[C@H](CCC(N)=O)NC(=O)[C@@H](C)N)cc2)C(O)C(O)C1O (some centres not stated)
Stimulation [19]: 0%

CC[C@H](C)[C@H](N)C(=O)N1CCC[C@H]1C(=O)NCCCCCCO
Stimulation [20]: 21%

C[C@H](N)C(=O)N[C@@H](CCC(N)=O)C(=O)NCCCCCCO
Stimulation [1]: 41%

CC1OC(OCCCCCCNC(=O)CC[C@H](NC(=O)[C@H](CCC(N)=O)NC(=O)[C@@H](C)N)C(=O)NCCCCCCOC2OC(C)C(O)C(O)C2O)C(O)C(O)C1O (some centres not stated)
Stimulation [18]: 0%

C[C@@H](N)C(=O)N[C@@H](CCC(N)=O)C(=O)NCCCCCCCl
Stimulation [18]: 0%

CC1OC(SCCCCCCNC(=O)[C@H](CCC(N)=O)NC(=O)[C@@H](C)N)C(O)C(O)C1O (some centres not stated)
Stimulation [21]: 41%

O=C1CC[C@@H](C(=O)NCCCCCCO)N1
Stimulation [22]: 61%
Concentration (Mus musculus [23]): 10 pM

CC1OC(OCCCCCCNC(=O)CNC(=O)[C@@H](C)N)C(O)C(O)C1O (some centres not stated)
Stimulation [19]: 0%

CC1OC(OCCCCCCNC(=O)[C@H](CCCCNC(=O)[C@H](CCC(N)=O)NC(=O)[C@@H](C)N)NC(=O)[C@H](CCC(N)=O)NC(=O)[C@@H](C)N)C(O)C(O)C1O (some centres not stated)
Stimulation [24]: 21%

CC1OC(OCCCCCCNC(=O)[C@H](CCC(=O)O)NC(=O)[C@@H](C)N)C(O)C(O)C1O (some centres not stated)
Stimulation [1]: 41%
Concentration (Mus musculus [25]): 10 pM

C[C@@H](N)C(=O)N[C@@H](CCC(N)=O)C(=O)NCCCCCCO
Stimulation [26]: 101%

C[C@@H](N)C(=O)N[C@@H](CCC(N)=O)C(=O)NCCCCCCO[C@H]1O[C@H](CO)[C@H](O)[C@@H](O)[C@H]1O
Stimulation [26]: 0%

CC1OC(OCCCCCCNC(=O)[C@@H](CCC(N)=O)NC(=O)[C@H](C)N)C(O)C(O)C1O (some centres not stated)
Stimulation [19]: 0%

CC[C@@H](C)[C@H](N)C(=O)N1CCC[C@H]1C(=O)NCCCCCCOC1OC(C)C(O)C(O)C1O (some centres not stated)
Stimulation [19]: 0%

C[C@@H](N)C(=O)N[C@@H](CCC(N)=O)C(=O)NCCCCCC(=O)O
Stimulation [19]: 0%
